Measurements pooled from the literature.
Protocols differ between the studies behind these lines.
Target: Serine/threonine-protein kinase SIK2 (SIK2, Homo sapiens, UniProt Q9H0K1)

O=C(Nc1cnn(-c2csc(C(=O)NC3COC3)c2)c1)Nc1ccccc1Cl  remaining activity (enzyme activity, inhibitor; 5 µM): 97%
FC(F)(F)Oc1cccc(-c2cnc3ccc(-c4ccncc4)nn23)c1  activity vs control (enzyme activity, inhibitor, radiometric; 5 µM): 69%
O=C1NC(=O)c2cc(Nc3ccc(F)cc3)c(Nc3ccc(F)cc3)cc21  remaining signal (cell-free assay; 0.5 µM): 103%
Cc1nc(C2CCN(C(=O)c3ccc(OC(F)(F)F)cc3N)CC2)c2ncc(N3CCN(C)CC3)cc2n1  remaining binding (cell-free assay, competition with immobilised ligand; 1 µM): 100%
COc1cc(-c2cc(-c3ccc(N4CCNCC4)cc3)cnc2N)cc(OC)c1OC  inhibition (enzyme activity, inhibitor; 0.1 µM): 66%
Nc1ncnc2occ(-c3ccc(NC(=O)Nc4cc(C(F)(F)F)ccc4F)cc3)c12  remaining signal (cell-free assay, inhibitor; 20 µM): 57%
O=C(Nc1cnn(-c2csc(C(=O)NC3COC3)c2)c1)Nc1c(F)cccc1Cl  remaining activity (enzyme activity, inhibitor; 5 µM): 95.8%
CCN(CC)CCNC(=O)c1c(C)[nH]c(/C=C2\C(=O)Nc3ccc(F)cc32)c1C  remaining signal (cell-free assay; 0.5 µM): 27.8%
Cc1cc(NC(=O)c2cccc(S(F)(F)(F)(F)F)c2)cc(-n2ccn3nc(-c4cccnc4)cc23)c1  remaining binding (cell-free assay, competition with immobilised ligand; 1 µM): 100%
CC(C)(O)[C@H]1CC[C@H](Nc2ccc3ncc(-c4cccc(C(F)(F)F)c4)n3n2)CC1  remaining activity (enzyme activity, inhibitor; 1 µM): 47.7%
O=C(NCCCC1CCCCC1)c1ccc(CNC(=O)c2cnn(-c3ccccc3)c2C(F)(F)F)cc1  remaining binding (cell-free assay, competition with immobilised ligand; 0.1 µM): 100%
CC(C)(C)c1nc2c(s1)c1nc(N)ncc1c1ccc(NS(=O)(=O)c3c(F)cccc3F)c(F)c12  remaining activity (enzyme activity, inhibitor, radiometric; 1 µM): 101%
CNCc1ccccc1-c1csc([C@@H](C)Nc2nc(C)nc3cc(OC)c(OC)cc23)c1  remaining binding (cell-free assay, competition with immobilised ligand; 1 µM): 100%
COc1cc2ncnc(Nc3ccc(Oc4ccccc4)c(C)c3C)c2cc1OC  inhibition (enzyme activity, inhibitor; 1 µM): 0%
CN([C@@H]1CCc2c(CC(=O)O)c3cc(S(C)(=O)=O)ccc3n2C1)S(=O)(=O)c1ccc(F)cc1  remaining binding (cell-free assay, competition with immobilised ligand; 1 µM): 93%
C[S+]([O-])c1ccc(-c2nc(-c3ccncc3)c(-c3ccc(F)cc3)[nH]2)cc1 (stereo not drawn)  remaining signal (cell-free assay; 0.5 µM): 82.1%
CN(C)C(=O)Cn1cc(-c2nc(C3(c4ccc(-c5cnc(N)nc5)cc4)CC3)no2)cn1  remaining binding (cell-free assay, competition with immobilised ligand; 1 µM): 100%
CCCS(=O)(=O)Nc1ccc(F)c(C(=O)c2c[nH]c3ncc(-c4ccc(Cl)cc4)cc23)c1F  inhibition (enzyme activity, inhibitor; 1 µM): < 10%
